Results on 22 sequences are retold here after the EternaBench riboswitch data.

The subject of this data set is MS2 coat protein. Nature of the data set: apparent Kd, MS2 coat protein; higher = weaker binding; RNA-MaP array; theophylline 2 mM where present. Put shortly: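 Stalled E. coli RNA polymerase transcribed the designs on Illumina sequencing-chip clusters. SNAP-549-labelled MS2 coat protein was titrated from 0.7 or 1.5 nM, doubling to 3 µM, without and then with constant ligand, in 100 mM Tris-HCl pH 7.5, 80 mM KCl, 4 mM MgCl2, BSA, DTT, yeast tRNA and Tween-20. Per-cluster binding curves were fitted to green signal normalised to red-channel RNA signal and control-cluster median Fmax. The apparent Kd is the median of the filtered fits.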

Setting [1] is: designed as: OFF switch for theophylline, no ligand.
Setting [2] is: ligand present: theophylline, designed as: OFF switch for theophylline.
The mark [3] stands for this setting: designed as: ON switch for theophylline, no ligand.
[4] abbreviates: ligand present: theophylline, designed as: ON switch for theophylline.

“GCACCAGGUACGGAUACCAGCUAUAGGUACAUGUCAGGACAUGAGGAUCACCCAUGUGGUAGCCCUUGGCAGCUGUACCUGGUGC”: the “apparent Kd” value by setting is: under setting [1], 17.4 nM; under setting [2], 27.2 nM.

As to “UGACAUUGCUGCGAUACCAGACAUGAGGAUCACCCAUGUACCAAGAAAACGUACAUAAAUGUCCCUUGGCAGCGCAGCAAUGUCU”, the “apparent Kd” value under setting [1] amounted to 524 nM and the “apparent Kd” value under setting [2] came to 1360 nM.

Consider “UACAUGAGGAUCACCCAUGUGGCGGAUGAUACCAGUAUGGUGACAUACCCUUGGCAGCAUGCUAUGAGGAUCACCCAUGUGUGCA”, for which the “apparent Kd” value was 85.3 nM under setting [1] and 166 nM under setting [2].

Take “UUUGCACAUGAGGAUCACCCAUGUACAGAUACCAGCCUCAUCUACGGCCCUUGGCAGCUGAGACAAUGGUGACGUGACGGGCUUU”: the “apparent Kd” value reads like this: under setting [1], 11.7 nM; under setting [2], 28.2 nM.

On to “GGUGUAUCCAUCGAUACCAGCCACCACCGAUAGACCACAUGAGGAUCACCCAUGUUGGGUGGCCCUUGGCAGCGGUGGCUGUGCC”, for which the “apparent Kd” value was 317 nM under setting [3] and 172 nM under setting [4].

With “UUUUAAAGCAUGGCGUAUCGGAAAACCGAUACCAGUACAGAAAUGUACCCUUGGCAGCGGAAUUUUACAUGAGGAUCACCCAUGU”, the “apparent Kd” value is, setting by setting: under setting [1], 13.1 nM; under setting [2], 43.4 nM.

Take “UCGUCCUCCGCAAGGAGGAGGAGUUGCGAUACCAGCACGGUAACGUGCCCUUGGCAGCGCACAUGAGGAUCACCCAUGUGGUGUU”: the “apparent Kd” value amounted to 214 nM under setting [1] and 489 nM under setting [2].

“AUCGUACCUGAUGAUACCAGCAUGUGCUCGUAACAUGAGGAUCACCCAUGUGAUCAGUGAUGCCCUUGGCAGCAUGAUCGGUGCA”: the “apparent Kd” value runs as follows: under setting [3], 169 nM; under setting [4], 19.3 nM.

Take “UGACAUUGCUGCGAUACCAGACAUGAGGAUCACCCAUGUACCAAGGUACGAAAAUAACAUGUCCCUUGGCAGCGCAGCAAUGUCU”: the “apparent Kd” value by setting is: under setting [1], 12.6 nM; under setting [2], 254 nM.

On to “ACAUGAGGAUCACCCAUGUAACGUCUUGAUACCAGACGAGAAGUAGUCCCUUGGCAGCAAAUACGUGAGGGUCACACAUGUGUAA”, for which the “apparent Kd” value came to 23.4 nM under setting [1] and 61.5 nM under setting [2].

“AGACAUGAGGAUCACCCAUGUAGUACGGAUACCAGAUCCAGAUUUAUCCCUUGGCAGCUGUGGUACAGCGUUGCAACGCUCCUAG”: the “apparent Kd” value runs as follows: under setting [1], 17.5 nM; under setting [2], 17.5 nM.

As to “AGACAUGAGGAUCACCCAUGUAGUACGGAUACCAGAUCCAGAUGUAUCCCUUGGCAGCUGUGGUACAGCGUUGCAACGCUCCUAG”, the “apparent Kd” value is, setting by setting: under setting [1], 16 nM; under setting [2], 15.3 nM.

As to “UUUGAUAGGACAGAUACCAGCGUGUUGUAGAACAUGAGGAUCACCCAUGUAGUGAUCAAGCGCCCUUGGCAGCUGGUUUGUUAGG”, the “apparent Kd” value is, setting by setting: under setting [3], 170 nM; under setting [4], 82.6 nM.

Regarding “AAUUAAUUAACCGAUACCAGCCAACCAAAACAUGAGGAUCACCCAUGUAAGAAGAAGGGUGGCCCUUGGCAGCGGUUAAUUAAUU”, the “apparent Kd” value under setting [3] turned out to be 27.8 nM and the “apparent Kd” value under setting [4] turned out to be 9.07 nM.

With “AGACAUGAGGAUCACCCAUGUAGCAUGGAUACCAGAUGUAGAUUAGUCCCUUGGCAGCUGUGGUGAAGUGAUGCAUUGCUCCUAG”, the “apparent Kd” value amounted to 63.2 nM under setting [1] and 61.6 nM under setting [2].

For the sequence “ACAUGAACAUGAGGAUCACCCAUGUGGGAUACCAGCGUGUAUGAGCGCCCUUGGCAGCUCAUGACAUGAGGAUCACCCAUGUUGG”, the “apparent Kd” value reads like this: under setting [1], 262 nM; under setting [2], 453 nM.

With “ACGUCAACCCUUAUGUUGAUGCAAGACGAUACCAGCCUGGAUACAGGCCCUUGGCAGCGUCAACAUGAGGAUCACCCAUGUAAUA”, the “apparent Kd” value reads like this: under setting [3], 82.8 nM; under setting [4], 118 nM.

For the sequence “UGUAACAUGAGGAUCACCCAUGUGCACGAUACCAGCUUAUUGAUAGGCCCUUGGCAGCGUAUGCGGAAGCUGUAUAAUAUAUAUC”, the “apparent Kd” value by setting is: under setting [3], 11.3 nM; under setting [4], 12.7 nM.

Consider “GUCAGUAGAACAGAUACCAGUCAAAGGCUGUGAUCUCAUAACAUGAGGAUCACCCAUGUUGACCCUUGGCAGCUGUGGGCGAGGG”, for which the “apparent Kd” value reads like this: under setting [1], 45.2 nM; under setting [2], 391 nM.

Turning to “AUACACCUCGUCCAGGCAAUCUUUAGUGAUACCAGCUAACUCCGUGGCCCUUGGCAGCACAUGAGGAUCACCCAUGUGCGACAUC”, the “apparent Kd” value is 11.1 nM under setting [1] and 11.8 nM under setting [2].

Take “UGUUUUAAAAGUGAUACCAGACAAACAUGAGGAUCACCCAUGUAACAUGAGAGAUAAUAAGUCCCUUGGCAGCACAUAAUUAGUA”: the “apparent Kd” value by setting is: under setting [3], 31.8 nM; under setting [4], 26.4 nM.

In the case of “AAGCAGGGUGUAAAAUAAAUAAUCACUGAUACCAGACUAUGAGAUGUCCCUUGGCAGCAGAAACAUGAGGAUCACCCAUGUAAUA”, the “apparent Kd” value runs as follows: under setting [1], 22.7 nM; under setting [2], 32.3 nM.

The apparent Kd is the concentration giving half-maximal binding under the conditions of the assay.
